Assay results published in ChEMBL document CHEMBL4613291, “Structural Elucidation and Antimicrobial Characterization of Novel Diterpenoids from Fabiana densa var. ramulosa” (ACS Med Chem Lett, 2020).
Activity calls are given as the source filed them. The rule behind the calls is not given here.

Columns and labels:
[1] = system: Staphylococcus epidermidis; assay: Antimicrobial activity against Staphylococcus epidermidis ATCC 12228 assessed as reduction in bacterial growth at 64 uM incubated for 16 hrs by broth dilution method relative to control; assay type: functional; settings: ATCC 12228, 16 h
In short: (§1)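 Bacterial growth was measured with the strain panel split into Gram-negative and Gram-positive groups. Growth is expressed as percentage of vehicle-treated control bacteria. Values are the mean of three independent experiments ± SEM. Each treated group was compared with control for significance (p < 0.05, 0.01, 0.0001). The highest concentration tested was 64 μM.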

Bacillus thuringiensis [2] = assay: Antimicrobial activity against Bacillus thuringiensis B15 assessed as reduction in bacterial growth at 64 uM incubated for 16 hrs by broth dilution method relative to control; assay type: functional; settings: B15, 16 h; in short: as §1
Priestia megaterium [3] = assay: Antimicrobial activity against Bacillus megaterium Bm11 assessed as reduction in bacterial growth at 16 to 64 uM incubated for 16 hrs by broth dilution method relative to control; assay type: functional; in short: as §1
Staphylococcus aureus [4] = assay: Antimicrobial activity against Staphylococcus aureus ATCC 25923 assessed as reduction in bacterial growth at 64 uM incubated for 16 hrs by broth dilution method relative to control; assay type: functional; settings: ATCC 25923, 16 h; in short: as §1
[5] = Cytotoxicity against human HaCaT cells assessed as reduction in cell viability at 64 uM incubated for 24 hrs by MTT assay relative to control; assay type: cell-based; settings: read-out: INH
In short: (§2)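 Human immortalized keratinocytes (HaCaT) were exposed for 24 h across 16–64 μM. Metabolically active cells were read by MTT and calculated as a percentage of vehicle-treated cells. Values are the mean of three independent experiments ± SEM.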

Staphylococcus aureus [6] = assay: Antimicrobial activity against Staphylococcus aureus ATCC 25923 assessed as reduction in bacterial growth at 16 to 64 uM incubated for 16 hrs by broth dilution method; assay type: functional, organism-based; in short: as §1
[7] = system: Staphylococcus epidermidis; assay: Antimicrobial activity against Staphylococcus epidermidis ATCC 12228 assessed as reduction in bacterial growth at 16 to 64 uM incubated for 16 hrs by broth dilution method; assay type: functional, organism-based; in short: as §1
Priestia megaterium [8] = assay: Antimicrobial activity against Bacillus megaterium Bm11 assessed as reduction in bacterial growth at 16 to 64 uM incubated for 16 hrs by broth dilution method; assay type: functional, organism-based; in short: as §1
Bacillus thuringiensis [9] = assay: Antimicrobial activity against Bacillus thuringiensis B15 assessed as reduction in bacterial growth at 16 to 64 uM incubated for 16 hrs by broth dilution method; assay type: functional, organism-based; in short: as §1
Escherichia coli = assay: Antimicrobial activity against Escherichia coli ATCC 25922 assessed as reduction in bacterial growth at 16 to 64 uM incubated for 16 hrs by broth dilution method; assay type: functional, organism-based; in short: as §1
Pseudomonas aeruginosa = assay: Antimicrobial activity against Pseudomonas aeruginosa ATCC 27853 assessed as reduction in bacterial growth at 16 to 64 uM incubated for 16 hrs by broth dilution method; assay type: functional, organism-based; in short: as §1
HaCaT = assay: Cytotoxicity against human HaCaT cells assessed as reduction in cell viability at 16 to 64 uM incubated for 24 hrs by MTT assay; assay type: cell-based; in short: as §2

C[C@]12C=C[C@@]3(CC[C@@H]4[C@@](C)(COC(=O)CCC(=O)O)CCC[C@@]4(C)[C@@H]3CC1)C2
inhibition at 64 µM [1]: 80% | inhibition at 64 µM (Bacillus thuringiensis [2]): 100% | inhibition (INH) (Priestia megaterium [3]): 80% | inhibition at 64 µM (Staphylococcus aureus [4]): 40% | cytotoxicity at 24 h, 64 µM [5]: 20%

C[C@]12C=C[C@@]3(CC[C@@H]4[C@@](C)(COC(=O)CC(=O)O)CCC[C@@]4(C)[C@@H]3CC1)C2
inhibition (Staphylococcus aureus [6]): Active | inhibition [7]: Active | inhibition (Priestia megaterium [8]): Active | inhibition (Bacillus thuringiensis [9]): Active | inhibition at 64 µM (Bacillus thuringiensis [2]): > 70% | inhibition (INH) (Priestia megaterium [3]): >70% | cytotoxicity at 24 h, 64 µM [5]: 14%

C[C@]12C=C[C@@]3(CC[C@@H]4[C@@](C)(COC(=O)CC(=O)OC[C@@]5(C)CCC[C@]6(C)[C@@H]5CC[C@@]57C=C[C@@](C)(CC[C@H]56)C7)CCC[C@@]4(C)[C@@H]3CC1)C2
inhibition (Escherichia coli): inactive | inhibition (Pseudomonas aeruginosa): inactive | inhibition (Staphylococcus aureus [6]): inactive | inhibition [7]: inactive | inhibition (Priestia megaterium [8]): inactive | inhibition (Bacillus thuringiensis [9]): inactive

C[C@]12C=C[C@@]3(CC[C@@H]4[C@@](C)(COC(=O)CCC(=O)OC[C@@]5(C)CCC[C@]6(C)[C@@H]5CC[C@@]57C=C[C@@](C)(CC[C@H]56)C7)CCC[C@@]4(C)[C@@H]3CC1)C2
inhibition (Escherichia coli): inactive | inhibition (Pseudomonas aeruginosa): inactive | inhibition (Staphylococcus aureus [6]): inactive | inhibition [7]: inactive | inhibition (Priestia megaterium [8]): inactive | inhibition (Bacillus thuringiensis [9]): inactive

C[C@]12C=C[C@@]3(CC[C@@H]4[C@@](C)(CO)CCC[C@@]4(C)[C@@H]3CC1)C2
inhibition (Escherichia coli): inactive | inhibition (Pseudomonas aeruginosa): inactive | inhibition (Staphylococcus aureus [6]): inactive | inhibition [7]: inactive | inhibition (Priestia megaterium [8]): inactive | inhibition (Bacillus thuringiensis [9]): inactive | Activity (HaCaT): Non-Toxic

C[C@]12C=C[C@@]3(CC[C@@H]4[C@@](C)(COC(=O)C(=O)O)CCC[C@@]4(C)[C@@H]3CC1)C2
inhibition at 64 µM [1]: 50% | inhibition at 64 µM (Bacillus thuringiensis [2]): 50% | inhibition at 64 µM (Staphylococcus aureus [4]): 40% | cytotoxicity at 24 h, 64 µM [5]: 36%

C[C@]12C=C[C@@]3(CC[C@@H]4[C@@](C)(COC(=O)C(=O)OC[C@@]5(C)CCC[C@]6(C)[C@@H]5CC[C@@]57C=C[C@@](C)(CC[C@H]56)C7)CCC[C@@]4(C)[C@@H]3CC1)C2
inhibition (Escherichia coli): inactive | inhibition (Pseudomonas aeruginosa): inactive | inhibition (Staphylococcus aureus [6]): inactive | inhibition [7]: inactive | inhibition (Priestia megaterium [8]): inactive | inhibition (Bacillus thuringiensis [9]): inactive
